Eight molecules from ChEMBL document CHEMBL1153135, “Reaction of naphthoquinones with substituted nitromethanes. Facile synthesis and antifungal activity of naphtho[2,3-d]isoxazole-4,9-diones” (2010) can be followed below.

Format in all cases: functional
Experiment [1] deals with Candida albicans. As to the kind of experiment: Antifungal activity against Candida albicans ATCC 90028 after 48 hrs. The settings on record: ATCC 90028, 48 h. In a few lines:
(§1)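 Broth microdilution after modified CLSI M27-A in SG minimal medium (yeast nitrogen base without amino acids, 2% glucose). Compounds dissolved in DMSO (1 mg/mL), diluted 10-fold in SG, then 30 final concentrations from 97.5 to 0.0025 µg/mL. About 5 × 10³ cells/well, in triplicate. Incubated at 30 °C for 48 h, OD 655 nm read as % of DMSO control; MIC50 by probit analysis of mean values.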

For experiment [2], the system named is Candida parapsilosis. Description: Antifungal activity against Candida parapsilosis ATCC 22019 after 48 hrs. The settings on record: Lodderomyces parapsilosis, ATCC 22019, 48 h. In a few lines: as §1
A further experiment has as its system Pichia kudriavzevii. As to the kind of experiment: Antifungal activity against Candida krusei PYCC 3341 after 48 hrs. The settings on record: PYCC 3341, 48 h. In a few lines:
as §1

Experiment [3] has as its system Candida albicans. As to the kind of experiment: Antifungal activity against Candida albicans PYCC 3436 after 48 hrs. Particulars: PYCC 3436, 48 h. An outline of the steps: as §1
The next experiment deals with Nakaseomyces glabratus. Description: Antifungal activity against Candida glabrata PYCC 2418 after 48 hrs. Particulars: PYCC 2418, 48 h. An outline of the steps: as §1
In experiment [4] the test system is Candida parapsilosis. As to the kind of experiment: Antifungal activity against Candida parapsilosis PYCC 2545 after 48 hrs. Particulars: Lodderomyces parapsilosis, PYCC 2545, 48 h. In a few lines:
as §1

In brackets after ≈: the same amount, converted by molar mass.

A word on the MIC50: it is the lowest concentration that inhibits either 50% of growth or 50% of the strains tested, depending on the study. The low end stands for higher susceptibility, the high end for lower susceptibility. For `CCOC1=C(Cl)C(=O)c2ccccc2C1=O`, the MIC50 in the experiment with Candida albicans [1] came to 202 µM (≈ 47.9 µg/mL); against Candida parapsilosis [2], 40.4 µM (≈ 9.56 µg/mL); against Pichia kudriavzevii, 3.9 µM (≈ 0.923 µg/mL); with Candida albicans [3], 9.5 µM (≈ 2.25 µg/mL); against Nakaseomyces glabratus it was 3.8 µM (≈ 0.899 µg/mL); against Candida parapsilosis [4], 48.3 µM (≈ 11.4 µg/mL).

`COC1=C(Cl)C(=O)c2ccccc2C1=O`: the MIC50 in the experiment with Candida albicans [1] came to 73.9 µM (≈ 16.5 µg/mL); with Candida parapsilosis [2], 4.7 µM (≈ 1.05 µg/mL); against Pichia kudriavzevii it was 4.6 µM (≈ 1.02 µg/mL); in the experiment with Candida albicans [3], 10.4 µM (≈ 2.32 µg/mL); in the experiment on Nakaseomyces glabratus it was 16.7 µM (≈ 3.72 µg/mL); in the experiment with Candida parapsilosis [4], 5.3 µM (≈ 1.18 µg/mL).

As to `CCOC(=O)CC1=C(Br)C(=O)c2ccccc2C1=O`, the MIC50 against Candida albicans [1] came out at 4.5 µM (≈ 1.45 µg/mL); in the experiment with Candida parapsilosis [2], 3.2 µM (≈ 1.03 µg/mL); against Candida albicans [3], 0.9 µM (≈ 0.291 µg/mL); in the experiment on Nakaseomyces glabratus it was 12 µM (≈ 3.88 µg/mL); against Candida parapsilosis [4] it was 1.1 µM (≈ 0.355 µg/mL).

Regarding `O=C1c2ccccc2C(=O)c2c(S(=O)(=O)c3ccccc3)noc21`, the MIC50 came to 56.7 µM (≈ 19.2 µg/mL) in the experiment with Candida albicans [1]; 6.1 µM (≈ 2.07 µg/mL) against Candida parapsilosis [2]; 9.7 µM (≈ 3.29 µg/mL) in the experiment with Pichia kudriavzevii; 2.5 µM (≈ 0.848 µg/mL) in the experiment with Candida albicans [3]; 1.5 µM (≈ 0.509 µg/mL) in the experiment with Nakaseomyces glabratus; 1.6 µM (≈ 0.543 µg/mL) against Candida parapsilosis [4].

Consider `CCOC(=O)c1noc2c1C(=O)c1ccccc1C2=O`, for which the MIC50 stood at 11.5 µM (≈ 3.12 µg/mL) against Candida albicans [1]; 1.7 µM (≈ 0.461 µg/mL) in the experiment with Candida parapsilosis [2]; 2.3 µM (≈ 0.624 µg/mL) in the experiment with Pichia kudriavzevii; 1.8 µM (≈ 0.488 µg/mL) with Candida albicans [3]; 0.6 µM (≈ 0.163 µg/mL) in the experiment with Nakaseomyces glabratus; 0.6 µM (≈ 0.163 µg/mL) against Candida parapsilosis [4].

Turning to `O=C(c1ccccc1)c1noc2c1C(=O)c1ccccc1C2=O`, the MIC50 in the experiment on Candida albicans [1] was determined as 71.2 µM (≈ 21.6 µg/mL); against Candida parapsilosis [2], 3.3 µM (≈ 1 µg/mL); against Pichia kudriavzevii, 21.2 µM (≈ 6.43 µg/mL); against Candida albicans [3], 1.6 µM (≈ 0.485 µg/mL); against Nakaseomyces glabratus, 47.6 µM (≈ 14.4 µg/mL); with Candida parapsilosis [4], 13.2 µM (≈ 4 µg/mL).

For `COC(=O)c1noc2c1C(=O)c1ccccc1C2=O`, the MIC50 in the experiment with Candida albicans [1] was determined as 12.2 µM (≈ 3.14 µg/mL); against Candida parapsilosis [2] it was 1.8 µM (≈ 0.463 µg/mL); against Pichia kudriavzevii, 2.4 µM (≈ 0.617 µg/mL); against Candida albicans [3], 0.7 µM (≈ 0.18 µg/mL); in the experiment on Nakaseomyces glabratus, 2.6 µM (≈ 0.669 µg/mL); in the experiment on Candida parapsilosis [4], 1.3 µM (≈ 0.334 µg/mL).

Take `C[C@@H]1[C@H](O)[C@@H](C)/C=C/C=C/C=C/C=C/C=C/C=C/C=C/[C@H](O[C@@H]2O[C@H](C)[C@@H](O)[C@H](N)[C@@H]2O)C[C@@H]2O[C@](O)(C[C@@H](O)C[C@@H](O)[C@H](O)CC[C@@H](O)C[C@@H](O)CC(=O)O[C@H]1C)C[C@H](O)[C@H]2C(=O)O` [AMPHOTERICIN B]: the MIC50 against Candida albicans [1] was 1.2 µM (≈ 1.11 µg/mL); against Candida parapsilosis [2], 0.5 µM (≈ 0.462 µg/mL); in the experiment on Pichia kudriavzevii, 1 µM (≈ 0.924 µg/mL); in the experiment with Candida albicans [3], 0.5 µM (≈ 0.462 µg/mL); against Nakaseomyces glabratus it was 0.4 µM (≈ 0.37 µg/mL); in the experiment with Candida parapsilosis [4], 0.5 µM (≈ 0.462 µg/mL).
